Measured values taken from ChEMBL document CHEMBL2029304, “Synthesis and SAR of tetrahydroisoquinolines as Rev-erbα agonists” (Bioorg Med Chem Lett, 2012).

Key:
[1] = biological target: T1, Nuclear receptor subfamily 1 group D member 1 (Homo sapiens, UniProt P20393); experiment: Agonist activity at Rev-erbalpha assessed as NCoR recruitment by FRET assay; type: functional
T1 sequence (P20393 whole entry): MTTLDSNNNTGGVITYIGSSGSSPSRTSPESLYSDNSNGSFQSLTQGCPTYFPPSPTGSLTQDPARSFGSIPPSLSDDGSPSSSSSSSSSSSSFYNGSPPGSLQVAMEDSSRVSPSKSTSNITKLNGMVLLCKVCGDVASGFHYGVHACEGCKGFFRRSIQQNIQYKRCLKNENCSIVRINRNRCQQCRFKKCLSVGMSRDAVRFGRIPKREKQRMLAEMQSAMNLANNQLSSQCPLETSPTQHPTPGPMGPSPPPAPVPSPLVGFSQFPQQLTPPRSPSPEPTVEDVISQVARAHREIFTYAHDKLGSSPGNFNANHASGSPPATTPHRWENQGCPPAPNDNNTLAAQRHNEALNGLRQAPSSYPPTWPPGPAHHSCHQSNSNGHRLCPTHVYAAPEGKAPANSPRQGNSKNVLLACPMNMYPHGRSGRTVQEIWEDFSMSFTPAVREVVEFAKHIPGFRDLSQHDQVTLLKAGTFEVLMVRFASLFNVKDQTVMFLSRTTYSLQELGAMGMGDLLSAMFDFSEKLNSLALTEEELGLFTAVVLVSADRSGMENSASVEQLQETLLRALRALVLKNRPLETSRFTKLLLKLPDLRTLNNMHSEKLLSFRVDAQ

[2] = biological target: T2, Nuclear receptor subfamily 1 group D member 1 (Homo sapiens) (UniProt P20393); experiment: Agonist activity at Rev-erbalpha assessed as repression of transcription at 10 uM by luciferase-reporter gene assay relative to control; type: functional
T2 sequence (whole entry): T1 sequence (P20393 whole entry)
In short: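 Cells co-transfected with a full-length Rev-erbα expression plasmid and a luciferase reporter driven by the Bmal1 promoter. Compounds were screened at 1 μM and 10 μM for repression of Bmal1-driven transcription. The value is the fold change in luciferase signal relative to the DMSO control at 10 μM compound, where 1.0 means no repression.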

[3] = biological target: T1, Nuclear receptor subfamily 1 group D member 1; experiment: Agonist activity at Rev-erbalpha assessed as repression of transcription by luciferase-reporter gene assay; type: functional
In short: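 Cells co-transfected with a full-length Rev-erbα expression plasmid and a luciferase reporter driven by the Bmal1 promoter; repression of Bmal1 transcription read by luciferase. Compounds first tested at 1 μM and 10 μM, value given as fold change versus DMSO control at 10 μM (1.0 = no repression). Active compounds then titrated in an eleven-point dose response to give EC50.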

[4] = Half life in Sprague-Dawley rat at 1 mg/kg, iv and 2 mg/kg, po by LC-MS/MS analysis; type: ADME, organism-based; settings: in vivo
In short: (§1)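 Male/female unspecified Sprague-Dawley rats, n = 3; single 1 mg/kg i.v. dose and 2 mg/kg oral gavage dose. Blood sampled at 5, 15, 30 min, 1, 2, 4, 6, 8 h into EDTA tubes, plasma by centrifugation, proteins precipitated with acetonitrile, drug measured by LC-MS/MS. Noncompartmental analysis gave t1/2, clearance, Vd, AUC, Cmax and oral bioavailability.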

Rattus norvegicus [5] = experiment: Volume of distribution in Sprague-Dawley rat at 1 mg/kg, iv and 2 mg/kg, po by LC-MS/MS analysis; type: ADME, organism-based; settings: in vivo; in short: as §1
Rattus norvegicus [6] = experiment: Oral bioavailability in Sprague-Dawley rat at 2 mg/kg by LC-MS/MS analysis; type: ADME, organism-based; settings: in vivo; in short: as §1
Brain = experiment: Brain penetration in C57Bl6 mouse at 10 mg/kg, ip after 2 hrs by LC-MS/MS analysis; type: ADME, organism-based; set-up: dose 10 mg/kg, route intraperitoneal; settings: in vivo
In short: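 C57Bl6 mice (n = 3), single 10 mg/kg intraperitoneal dose; blood and brain collected at 2 h, plasma frozen at −80°C. Plasma and brain mixed with acetonitrile (1:5 v:v or w:v), brain probe-sonicated, drug measured by LC-MS/MS against plasma or blank-brain-matrix standards; brain penetration as brain/plasma level percentage.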

SMILES | fold change (FC) [2] | EC50 [3] [nM] | other results
CC(C)(C)OC(=O)CN(Cc1ccc(Cl)cc1)Cc1ccc([N+](=O)[O-])s1 [GSK-4112] | 0.82 | 2300 | EC50 [1]: 400 nM; half-life [4]: 0.4 h; Vd (Rattus norvegicus [5]): 9.9 L/kg; F (Rattus norvegicus [6]): 0%; Drug uptake (Brain): 140%
O=C(c1cccc2ccccc12)N1Cc2ccccc2CC1CNCc1ccccc1 (stereo unspecified) | 0.43 | > 3000 | half-life [4]: 1.7 h; Vd (Rattus norvegicus [5]): 3.8 L/kg; F (Rattus norvegicus [6]): 0%
O=C(c1cccc2ccccc12)N1Cc2ccccc2CC1COc1ccc(-c2ccccc2)cc1 (stereo unspecified) | 0.4 | 650 | 
COc1ccc(OCC2Cc3ccccc3CN2C(=O)c2cccc3ccccc23)cc1OC (stereo unspecified) | 0.55 | 330 | 
CCOC(=O)C1Cc2ccccc2CN1S(=O)(=O)c1cccc(Br)c1 (stereo unspecified) | 0.75 |  | 
CN(C)c1cccc(OCC2Cc3ccccc3CN2C(=O)c2cccc3ccccc23)c1 (stereo unspecified) | 0.3 | 780 | 
CCOc1ccc(OCC2Cc3ccccc3CN2C(=O)c2cccc3ccccc23)cc1 (stereo unspecified) | 0.35 | 97 | 
NC(=O)C1Cc2ccccc2CN1C(=O)c1cccc2ccccc12 (stereo unspecified) | 0.61 |  | 
CCOC(=O)C1Cc2ccccc2CN1C(=O)Nc1ccccc1 (stereo unspecified) | 1.5 |  | 
CCOC(=O)C1Cc2ccccc2CN1C(=O)c1ccccc1 (stereo unspecified) | 0.97 |  | 
COc1cccc(OCC2Cc3ccccc3CN2C(=O)c2cccc3ccccc23)c1 (stereo unspecified) | 0.45 | 620 | 
O=C(Nc1ccccc1)C1Cc2ccccc2CN1C(=O)c1cccc2ccccc12 (stereo unspecified) | 0.59 |  | 
O=C(c1cccc2ccccc12)N1Cc2ccccc2CC1COc1ccc(F)cc1 (stereo unspecified) | 0.43 | 800 | 
O=C(c1cccc2ccccc12)N1Cc2ccccc2CC1COc1ccc(OC(F)(F)F)cc1 (stereo unspecified) | 0.4 | 600 | 
CCOC(=O)C1Cc2ccccc2CN1C(=O)c1cccc2cccnc12 (stereo unspecified) | 0.64 |  | 
O=C(NCc1ccccc1)C1Cc2ccccc2CN1C(=O)c1cccc2ccccc12 (stereo unspecified) | 0.55 | > 3000 | 
O=C(NCC1Cc2ccccc2CN1C(=O)c1cccc2ccccc12)OCc1ccccc1 (stereo unspecified) | 0.53 |  | 
CCOC(=O)C1Cc2ccccc2CN1C(=O)c1cccc(Br)c1 (stereo unspecified) | 0.97 |  | 
O=C(c1cccc2ccccc12)N1Cc2ccccc2CC1COCc1ccccc1 (stereo unspecified) | 0.41 | 650 | half-life [4]: 1.9 h; Vd (Rattus norvegicus [5]): 3.8 L/kg; F (Rattus norvegicus [6]): 0%
CCOC(=O)C1Cc2ccccc2CN1C(=O)c1cccc2ccccc12 (stereo unspecified) | 0.41 | 2500 | 
CCOC(=O)C1Cc2ccccc2CN1C(=O)Nc1cccc2ccccc12 (stereo unspecified) | 1 |  | 
O=C(O)C1Cc2ccccc2CN1C(=O)c1cccc2ccccc12 (stereo unspecified) | 0.67 |  | 
CCCOc1ccc(OCC2Cc3ccccc3CN2C(=O)c2cccc3ccccc23)cc1 (stereo unspecified) | 0.45 | 77 | 
O=C(c1cccc2ccccc12)N1Cc2ccccc2CC1COc1ccc(F)cc1F (stereo unspecified) | 0.45 | 710 | 
O=C(c1cccc2ccccc12)N1Cc2ccccc2CC1COc1cccc2ccccc12 (stereo unspecified) | 0.41 | 1200 | 
CCOC(=O)C1Cc2ccccc2CN1S(=O)(=O)c1cccc2ccccc12 (stereo unspecified) | 0.5 | 1700 | 

SMILES | fold change (FC) [2] | EC50 [3] [nM] | other results
CCOC(=O)C1Cc2ccccc2CN1Cc1ccc(C(F)(F)F)nc1 (stereo unspecified) | 1 |  | 
CC(C)(C)Oc1ccc(OCC2Cc3ccccc3CN2C(=O)c2cccc3ccccc23)cc1 (stereo unspecified) | 0.5 | 140 | 
CCOC(=O)C1Cc2ccccc2CN1C(=O)Oc1ccccc1 (stereo unspecified) | 1 |  | 
O=C(c1cccc2ccccc12)N1Cc2ccccc2CC1COc1ccc(-n2cncn2)cc1 (stereo unspecified) | 0.35 | 120 | 
CCOC(=O)C1Cc2ccccc2CN1C(=O)C1COc2ccccc2O1 (stereo unspecified) | 0.81 |  | 
CCOC(=O)C1Cc2ccccc2CN1C(=O)c1ccno1 (stereo unspecified) | 1 |  | 
CCOC(=O)C1Cc2ccccc2CN1C(=O)Oc1cccc(C(F)(F)F)c1 (stereo unspecified) | 1 |  | 
CCOC(=O)C1Cc2ccccc2CN1Cc1ccc(C(=O)O)s1 (stereo unspecified) | 1 |  | 
O=C(c1cccc2ccccc12)N1Cc2ccccc2CC1COc1ccccc1 (stereo unspecified) | 0.37 | 840 | 
CCOC(=O)C1Cc2ccccc2CN1Cc1nc2ccccc2s1 (stereo unspecified) | 0.95 |  | 
COc1ccccc1OCC1Cc2ccccc2CN1C(=O)c1cccc2ccccc12 (stereo unspecified) | 0.4 | 2000 | 
CCOC(=O)C1Cc2ccccc2CN1C(=O)Oc1ccc(Cl)cc1 (stereo unspecified) | 1.3 |  | 
O=C(c1cccc2ccccc12)N1Cc2ccccc2CC1CNS(=O)(=O)c1ccccc1 (stereo unspecified) | 0.4 |  | 
CCOC(=O)C1Cc2ccccc2CN1Cc1ccc([N+](=O)[O-])s1 (stereo unspecified) | 0.78 |  | 
CCOC(=O)C1Cc2ccccc2CN1Cc1ccc([N+](=O)[O-])o1 (stereo unspecified) | 0.9 |  | 
CCOC(=O)C1Cc2ccccc2CN1C(=O)c1cccc2oc(C)cc12 (stereo unspecified) | 0.51 | > 3000 | 
CCOC(=O)C1Cc2ccccc2CN1Cc1cccc2ccccc12 (stereo unspecified) | 1 |  | 
CCOC(=O)C1Cc2ccccc2CN1S(=O)(=O)c1ccc(C)cc1 (stereo unspecified) | 0.51 | 1100 | 
COc1ccc(OCC2Cc3ccccc3CN2C(=O)c2cccc3ccccc23)cc1 (stereo unspecified) | 0.38 | 120 | 
CCOC(=O)C1Cc2ccccc2CN1C(=O)C1CCCc2ccccc21 (stereo unspecified) | 0.73 |  | 
O=C(c1cccc2ccccc12)N1Cc2ccccc2CC1CO (stereo unspecified) | 0.71 |  | 
NCC1Cc2ccccc2CN1C(=O)c1cccc2ccccc12 (stereo unspecified) | 0.74 |  | 
CCOC(=O)C1Cc2ccccc2CN1C(=O)c1cccc2c1CCCC2 (stereo unspecified) | 0.53 | 2100 | 
CC(=O)OCC1Cc2ccccc2CN1C(=O)c1cccc2ccccc12 (stereo unspecified) | 0.65 |  | 
CCOC(=O)C1Cc2ccccc2CN1C(=O)c1ccccc1Cl (stereo unspecified) | 0.78 |  | 
